In ChEMBL document CHEMBL5365545, “Synthesis and Optimization of 1-Substituted Imidazo[4,5-c]quinoline TLR7 Agonists” (ACS Med Chem Lett, 2023):
pEC50: −log10 of the molar value. Active and inactive are the calls of the source. The calls are words filed in the database; no cut-off is given here.

biological target: T1, Toll-like receptor 7 (Homo sapiens, UniProt Q9NYK1); test: Agonist activity at TLR7 in human Ramos-blue cells assessed as increase in NFkappaB activation incubated for 72 hrs by quanti-blue/SEAP reporter gene based assay; type: cell-based; conditions: not given
T1 sequence (Q9NYK1 whole entry): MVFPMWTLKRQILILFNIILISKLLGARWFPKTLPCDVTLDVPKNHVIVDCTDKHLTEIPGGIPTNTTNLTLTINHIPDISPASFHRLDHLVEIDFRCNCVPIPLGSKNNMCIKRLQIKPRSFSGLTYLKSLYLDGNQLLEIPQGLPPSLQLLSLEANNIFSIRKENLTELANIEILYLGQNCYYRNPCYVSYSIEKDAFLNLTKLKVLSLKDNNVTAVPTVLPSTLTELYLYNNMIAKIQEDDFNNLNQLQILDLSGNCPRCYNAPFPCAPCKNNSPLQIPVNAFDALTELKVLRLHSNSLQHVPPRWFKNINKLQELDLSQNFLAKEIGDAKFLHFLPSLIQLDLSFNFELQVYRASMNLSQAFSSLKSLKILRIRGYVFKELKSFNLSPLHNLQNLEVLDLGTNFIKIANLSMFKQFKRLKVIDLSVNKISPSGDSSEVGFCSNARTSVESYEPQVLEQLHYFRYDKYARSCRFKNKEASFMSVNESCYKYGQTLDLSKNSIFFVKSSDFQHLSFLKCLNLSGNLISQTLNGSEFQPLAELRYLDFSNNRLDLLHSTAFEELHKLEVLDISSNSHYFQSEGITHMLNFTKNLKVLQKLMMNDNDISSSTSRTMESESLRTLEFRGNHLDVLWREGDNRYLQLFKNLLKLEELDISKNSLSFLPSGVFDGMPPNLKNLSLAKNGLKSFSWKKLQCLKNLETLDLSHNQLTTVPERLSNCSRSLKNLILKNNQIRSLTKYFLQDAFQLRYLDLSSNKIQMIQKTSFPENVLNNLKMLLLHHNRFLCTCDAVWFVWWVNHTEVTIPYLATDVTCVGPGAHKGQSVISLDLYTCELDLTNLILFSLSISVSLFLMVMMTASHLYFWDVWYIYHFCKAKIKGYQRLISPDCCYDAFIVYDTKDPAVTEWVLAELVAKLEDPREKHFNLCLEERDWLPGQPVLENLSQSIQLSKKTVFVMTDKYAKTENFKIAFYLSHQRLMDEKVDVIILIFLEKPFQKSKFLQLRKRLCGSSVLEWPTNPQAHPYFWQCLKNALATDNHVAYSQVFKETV

Compound	pEC50
CCCCc1nc2c(N)nc3ccccc3c2n1Cc1ccc(N)cc1	7.16
CCCCc1nc2c(N)nc3ccccc3c2n1Cc1ccc(OC)cc1	6.63

test system: not listed separately; test: Apparent permeability of the compound at 200 uM incubated for 5 hrs by PAMPA assay; type: ADME; conditions: not given
Method in brief: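 PAMPA using an artificial lipid/oil/lipid trilayer membrane separating donor and acceptor wells. Compound was quantified by absorbance at 280 nm, or at 320 nm for some compounds. Runs were in triplicate, and the reported values are averages of three experiments.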

Compound	Papp at 5 h, 200 µM [×10⁻⁶ cm/s]
CCCCc1nc2c(N)nc3ccccc3c2n1Cc1ccc(NC(=O)CCNC(=O)OC(C)(C)C)cc1	0.434
CCCCc1nc2c(N)nc3ccccc3c2n1Cc1cccc(NC(=O)OC(C)(C)C)c1	1.24
CCCCc1nc2c(N)nc3ccccc3c2n1Cc1ccc(NC(=O)CN)cc1	0.834
CCCCc1nc2c(N)nc3ccccc3c2n1Cc1ccc(NC(=O)OC(C)C)cc1	5.12
CCCCc1nc2c(N)nc3ccccc3c2n1Cc1cccc(O)c1	0.98
CCCCc1nc2c(N)nc3ccccc3c2n1Cc1ccc(N)cc1	8.51
CCCCc1nc2c(N)nc3ccccc3c2n1Cc1ccc(NC(=O)CCCNC(=O)OC(C)(C)C)cc1	1.33
CCCCc1nc2c(N)nc3ccccc3c2n1Cc1ccc(NC(=O)CCCCNC(=O)OC(C)(C)C)cc1	1.95
CCCCc1nc2c(N)nc3ccccc3c2n1Cc1ccc(OC)cc1	4.01
CCCCc1nc2c(N)nc3ccccc3c2n1Cc1ccc(O)cc1	3.06
CCCCc1nc2c(N)nc3ccccc3c2n1Cc1ccc(NC(=O)CNC(=O)OC(C)(C)C)cc1	4.48
CCCCC(=O)Nc1ccc(Cn2c(CCCC)nc3c(N)nc4ccccc4c32)cc1	1.59
CCCCc1nc2c(N)nc3ccccc3c2n1Cc1ccc(NC(=O)OCC)cc1	8.78
CCCCc1nc2c(N)nc3ccccc3c2n1Cc1ccc(NC(=O)CCN)cc1	0.131
CCCCc1nc2c(N)nc3ccccc3c2n1Cc1cccc(OC)c1	2.5
CCCCc1nc2c(N)nc3ccccc3c2n1Cc1ccc(NC(=O)CCCCCNC(=O)OC(C)(C)C)cc1	1.91
CCOCc1nc2c(N)nc3ccccc3c2n1CC(C)(C)O [RESIQUIMOD]	5.3
CCCCc1nc2c(N)nc3ccccc3c2n1Cc1ccc(NC(=O)CCCCN)cc1	0.838
CCCCOC(=O)Cc1ccc(Cn2c(CCCC)nc3c(N)nc4ccccc4c32)cc1	14.2
CCCCc1nc2c(N)nc3ccccc3c2n1Cc1ccc(NC(=O)CCCCCN)cc1	0.436
CCCCc1nc2c(N)nc3ccccc3c2n1Cc1ccc(NC(=O)CCCN)cc1	0.159
CCCCc1nc2c(N)nc3ccccc3c2n1Cc1ccc(NC(C)=O)cc1	3.45
CCCCc1nc2c(N)nc3ccccc3c2n1Cc1cccc(N)c1	5.26

biological target: T2, Toll-like receptor 8 (Homo sapiens) (UniProt Q9NR97); test: Agonist activity at TLR8 in GM-CSF induced human MDM cells assessed as increase in TNFalpha release at 80 to 2000 nM measured after 6 hrs; type: cell-based; conditions: filed as agonist, dose 80-2000 nM
T2 sequence (whole entry): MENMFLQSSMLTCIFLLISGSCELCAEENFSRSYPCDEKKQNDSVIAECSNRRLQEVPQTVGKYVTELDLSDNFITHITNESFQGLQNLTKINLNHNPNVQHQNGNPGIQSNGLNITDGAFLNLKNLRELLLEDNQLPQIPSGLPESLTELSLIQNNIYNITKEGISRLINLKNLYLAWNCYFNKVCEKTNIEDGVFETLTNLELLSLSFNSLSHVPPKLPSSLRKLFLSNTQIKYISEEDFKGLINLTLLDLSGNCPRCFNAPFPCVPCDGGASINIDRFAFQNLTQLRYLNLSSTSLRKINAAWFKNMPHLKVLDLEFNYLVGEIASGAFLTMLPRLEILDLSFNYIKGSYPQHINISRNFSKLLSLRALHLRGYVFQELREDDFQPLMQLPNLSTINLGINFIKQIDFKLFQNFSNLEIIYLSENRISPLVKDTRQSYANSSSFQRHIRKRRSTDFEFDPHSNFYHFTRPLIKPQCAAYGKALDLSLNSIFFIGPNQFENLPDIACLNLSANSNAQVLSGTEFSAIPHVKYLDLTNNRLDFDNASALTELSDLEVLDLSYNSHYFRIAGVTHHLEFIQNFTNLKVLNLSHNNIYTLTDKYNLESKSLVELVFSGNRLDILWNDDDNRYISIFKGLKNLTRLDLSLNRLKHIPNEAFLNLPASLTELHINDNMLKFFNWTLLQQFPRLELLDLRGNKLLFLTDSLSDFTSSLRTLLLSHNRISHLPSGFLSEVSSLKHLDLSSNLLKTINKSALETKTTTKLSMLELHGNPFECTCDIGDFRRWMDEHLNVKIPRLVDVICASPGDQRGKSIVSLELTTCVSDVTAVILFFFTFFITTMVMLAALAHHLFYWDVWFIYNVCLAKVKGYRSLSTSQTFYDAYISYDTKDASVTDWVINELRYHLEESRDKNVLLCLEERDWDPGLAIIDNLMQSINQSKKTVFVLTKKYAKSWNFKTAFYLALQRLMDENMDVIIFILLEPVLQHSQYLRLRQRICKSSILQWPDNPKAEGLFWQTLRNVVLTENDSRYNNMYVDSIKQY

Compound	Activity
CCCN(CCC)C(=O)C1=Cc2ccc(-c3ccc(C(=O)N4CCCC4)cc3)cc2N=C(N)C1	Active

biological target: T2, Toll-like receptor 8 (Homo sapiens); test: Agonist activity at TLR8 in GM-CSF induced human MDM cells assessed as increase in IL-6 release at 80 to 2000 nM measured after 6 hrs; type: cell-based; conditions: filed as agonist, dose 80-2000 nM

Compound	Activity
CCCN(CCC)C(=O)C1=Cc2ccc(-c3ccc(C(=O)N4CCCC4)cc3)cc2N=C(N)C1	Active
